This note sets out measurements from ChEMBL document CHEMBL1157640, “Exploration of inhibitors for diaminopimelate aminotransferase” (Bioorg Med Chem, 2010).

One test has as its system Salmonella typhimurium. In words: Antimicrobial activity against Salmonella Typhimurium ATCC 23564 at <200 ug/mL. Format: functional, organism-based. To be noted: Salmonella enterica subsp. enterica serovar Typhimurium. The gist of the method: (§1)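 Soft agar overlay (0.75% w/v) seeded with 1% overnight culture of indicator strain, poured over 1.5% w/v solid agar; LB medium for Gram-negative, M17 for Gram-positive. 10 µL of test solution spotted and air-dried, with solvent controls (acetonitrile or methanol). Incubated overnight, 37 °C Gram-negative, 30 °C Gram-positive; scored for growth-inhibition halos.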

The target of test [1] is LL-diaminopimelate aminotransferase, chloroplastic (Arabidopsis thaliana) (UniProt Q93ZN9). In words: Inhibition of Arabidopsis thaliana LL-DAP-AT expressed in Escherichia coli at 10 uM by aminobenzaldehyde-based assay. The gist of the method:
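Robotic 96-well screen against C-terminal His6-tagged A. thaliana LL-DAP-AT (0.0043 mg/mL final) in 100 mM HEPES-KOH pH 7.6, with 8.5 mM 2-oxoglutarate, 7 mM OAB and 2.0 mM LL-DAP final. Inhibitor 10 µM final in DMSO, assuming MW 500. Absorbance at 440 nm read in triplicate before enzyme addition and after 3 h at room temperature. Activity taken relative to no-inhibitor wells; no-enzyme wells served as blank.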

Test [2] deals with LL-diaminopimelate aminotransferase, chloroplastic (Arabidopsis thaliana, UniProt Q93ZN9). In words: Inhibition of Arabidopsis thaliana LL-DAP-AT expressed in Escherichia coli by aminobenzaldehyde-based assay. To be noted: read-out: IC50. The gist of the method: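 His6-tagged A. thaliana LL-DAP-AT (0.0043 mg/mL final) in 1 mL cuvettes with 100 mM HEPES-KOH pH 7.6, 8.5 mM 2-OG, 7 mM OAB and 2.0 mM LL-DAP. Inhibitor at 5–200 µM final, added in 50 µL DMSO. A440 followed for 200 min, read every 2 min.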
Chain of LL-diaminopimelate aminotransferase, chloroplastic (Q93ZN9 whole entry): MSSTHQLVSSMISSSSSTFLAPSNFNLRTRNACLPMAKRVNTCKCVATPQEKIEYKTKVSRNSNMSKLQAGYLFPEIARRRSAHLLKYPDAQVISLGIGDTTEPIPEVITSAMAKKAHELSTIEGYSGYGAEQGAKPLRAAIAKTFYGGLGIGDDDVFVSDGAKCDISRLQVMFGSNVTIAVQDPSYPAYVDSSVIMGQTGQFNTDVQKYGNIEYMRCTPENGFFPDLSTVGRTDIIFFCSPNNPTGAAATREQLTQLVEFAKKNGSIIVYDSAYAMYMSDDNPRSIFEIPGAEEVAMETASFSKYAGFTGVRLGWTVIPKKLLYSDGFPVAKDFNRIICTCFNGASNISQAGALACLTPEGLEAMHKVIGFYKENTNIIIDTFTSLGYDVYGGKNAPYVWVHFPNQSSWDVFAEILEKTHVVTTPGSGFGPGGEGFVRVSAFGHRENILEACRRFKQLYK

Another test concerns Staphylococcus aureus. In words: Antimicrobial activity against Staphylococcus aureus ATCC 25923 at <200 ug/mL. Type of test: functional, organism-based. A digest of the protocol: as §1
The next test has as its system Pseudomonas aeruginosa. The experiment in a line: Antimicrobial activity against Pseudomonas aeruginosa ATCC 15442 at <200 ug/mL. Type of test: functional, organism-based. The gist of the method:
as §1

The test system of another test is Escherichia coli. In words: Antimicrobial activity against Escherichia coli DH5alpha at <200 ug/mL. Format: functional, organism-based. The gist of the method:
as §1

In a further test the test system is Carnobacterium divergens. In words: Antimicrobial activity against Carnobacterium divergens LV13 at <200 ug/mL. Format: functional, organism-based. A digest of the protocol:
as §1

The target of test [3] is LL-diaminopimelate aminotransferase, chloroplastic (Arabidopsis thaliana) (UniProt Q93ZN9). In words: Inhibition of Arabidopsis thaliana LL-DAP-AT expressed in Escherichia coli assessed as time independent type of inhibition by aminobenzaldehyde-based assay. A digest of the protocol: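 Enzyme (100 µL) and inhibitor (50 µL) were preincubated for six different times, then added to 850 µL of OAB-coupled substrate buffer. Inhibitor level was chosen from the IC50. A440 recorded as in the IC50 assay, with positive and no-enzyme controls. Time independence was judged by whether percent inhibition changed with preincubation time.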
Chain of LL-diaminopimelate aminotransferase, chloroplastic (Arabidopsis thaliana) (Q93ZN9 whole entry): as above

Test [4] has the same target. In words: Inhibition of Arabidopsis thaliana LL-DAP-AT expressed in Escherichia coli assessed as time dependent type of inhibition by aminobenzaldehyde-based assay. The gist of the method:
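Recombinant C-terminal His6-tagged enzyme (0.043 mg/mL, 100 µL) preincubated with 50 µL inhibitor (stock chosen from IC50 measurements) for six different times. Mixture then added to 850 µL substrate buffer: 100 mM HEPES-KOH pH 7.6, 2-oxoglutarate, 2-aminobenzaldehyde, racemic DAP. Absorbance at 440 nm recorded for 200 min. Percentage inhibition compared across preincubation times; no-inhibitor and no-enzyme controls included.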

Calls of active or inactive are those of the source. The rule behind the calls is not given here.

Take `Cc1cc(C=C2C(=O)NC(=S)NC2=O)c(C)n1C`: the inhibition entry with Salmonella typhimurium, in the test with Staphylococcus aureus, in the test with Pseudomonas aeruginosa, with Escherichia coli and with Carnobacterium divergens was “inactive” throughout. Besides, the inhibition in test [1] was 15%. In [2], the half-inhibitory concentration (IC50) stood at 25 µM. Also, in [3], the inhibition entry is “Active”.

With `O=C1OC(c2ccccc2)=C/C1=N\Nc1ccccc1C(=O)O`, the inhibition result with Salmonella typhimurium, in the test with Staphylococcus aureus, with Pseudomonas aeruginosa, in the test with Escherichia coli and with Carnobacterium divergens was “inactive” each time. In test [1], this compound had an inhibition of 16%. Also, in [2], the IC50 is 39 µM. The inhibition result in test [3] was “Active”.

Consider `O=C(Cn1c(/C=C2/C(=O)NC(=S)N(c3ccccc3)C2=O)cc2ccccc21)Nc1ccccc1`, for which the inhibition entry in [4] is “Active”. The inhibition in test [1] stood at 45%. Moreover, the IC50 in test [2] worked out at 33 µM.

The term inhibition denotes the drop in the measured response relative to a control, in per cent. As usually defined, the IC50 is the concentration that inhibits the measured activity by half.
